Experiment: Toxicity liver stage against HepG2, at 10uM
Format: cell-based
Parameters: test concentration 10 uM, cell line HepG2-A16-CD81EGFP
Conditions: human, HepG2-A16-CD81EGFP cells; read-out: INHIBITION
Summary of the method: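 Uninfected HepG2-A16-CD81EGFP cells, 3 × 10^3 per well, 1536-well, plated on prespotted compound at 10 μM final, parasite-free screening media added to match infected plates; puromycin 10 μM positive, DMSO 0.5% negative; run in parallel with 48 h PbLuc assay at 37 °C, 5% CO2; viability by CellTiter-Glo luminescence, normalized to controls.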
In the case of `Cc1nc(Oc2ccccc2Cl)sc1C(=O)O`, the cytotoxicity at 10 µM is reported as -11.9%.
Work on `CC1=Nc2c(c(=O)[nH]n2C2CCCCC2)C(c2cccnc2)S1` (stereo not drawn) yielded a cytotoxicity at 10 µM of 6.72%.
`Cc1nccn1CC1CCN(C(=O)c2cccs2)CC1` showed a cytotoxicity at 10 µM of -14.2%.
Molecule `COc1ccc(S(=O)(=O)NCCn2cnc(C)cc2=O)cc1C` has a cytotoxicity at 10 µM of 7.69%.
In the case of `CN(C)S(=O)(=O)N1CCN(c2cc(-n3cccc3)ncn2)CC1`, the cytotoxicity at 10 µM is reported as 0.781%.
In the case of `CC1c2ncc(COCC3CC3)n2CCN1S(=O)(=O)N(C)C` (stereo not drawn), the cytotoxicity at 10 µM is reported as 18.4%.
For `COCCO[C@H]1CCN(C(=O)c2ccoc2C)[C@H]1Cc1cnn(C)c1`, the cytotoxicity at 10 µM was -6.98%.
For `O=C([C@@H]1C[C@@H]2CCN(Cc3ccco3)C[C@H]2O1)N1CCCO1`, the cytotoxicity at 10 µM was 4.78%.
In the case of `COc1ccc(-c2cc3nn(CC(N)=O)c(=O)n3c(C)n2)cc1`, the cytotoxicity at 10 µM is reported as -5.29%.
`CC(C)N1C(=O)CC(N2CCN(c3ccc(F)cc3)CC2)C1=O` (stereo not drawn) gave a cytotoxicity at 10 µM of 8.44%.
`CCOc1nc2cccnc2n(CC(=O)NCCOC)c1=O` showed a cytotoxicity at 10 µM of -7.84%.
Work on `COc1ccccc1NC(=O)NCC(O)(c1ccccc1)C1CC1` (stereo not drawn) yielded a cytotoxicity at 10 µM of -19.5%.
Work on `O=c1ccc(-c2cccs2)nn1CN1CCCCCC1` yielded a cytotoxicity at 10 µM of -5.51%.
For `COCc1cnc2n1CCN(C(=O)C1=CCCCC1)C2C` (stereo not drawn), the cytotoxicity at 10 µM was -2.93%.
Molecule `O=C(CC1CC1)N1CCn2cc(Cn3cncn3)nc2C1` has a cytotoxicity at 10 µM of -8.87%.
Molecule `CCN(Cc1ccncc1)S(C)(=O)=O` has a cytotoxicity at 10 µM of 14.4%.
`COCc1cccc(S(=O)(=O)Nc2ncc(C)s2)c1` gave a cytotoxicity at 10 µM of -8.13%.
In the case of `O=C(c1cnco1)N1CCC(Cc2cnc3ccccc3c2)CC1`, the cytotoxicity at 10 µM is reported as 5.08%.
`CC(=O)NCCc1cc2nc(-c3ccncc3)ccn2n1` showed a cytotoxicity at 10 µM of 2.95%.
Molecule `Cc1cc(C(F)(F)F)nc(C2(C)CCCN2CC(N)=O)n1` (stereo not drawn) has a cytotoxicity at 10 µM of 6.62%.
`CC(C)(C)c1nnc2n1C(C(=O)N1CCN(c3ncccn3)CC1)CC2` (stereo not drawn) showed a cytotoxicity at 10 µM of -7.46%.
`CN1CCN(c2ccccc2CNC(=O)Cc2ccccc2F)CC1` gave a cytotoxicity at 10 µM of -1.1%.
Work on `COCCCNC(=O)Nc1ccc(OCc2noc(C3CC3)n2)cc1` yielded a cytotoxicity at 10 µM of 7.04%.
With `Cc1cc(C(F)(F)F)c2c(=O)n(Cc3ccon3)n(C)c2n1` the cytotoxicity at 10 µM was 5.85%.
With `CCCC(=O)Nc1cnn(CC(=O)Nc2ccc(SC)cc2)c1` the cytotoxicity at 10 µM was -8.81%.
With `CC(C)c1noc(CNc2cccc(-c3nnnn3C)c2)n1` the cytotoxicity at 10 µM was -5.47%.
`O=C(CCNc1ncccn1)NCc1csc(Br)c1` showed a cytotoxicity at 10 µM of 5.15%.
In the case of `CC(C)c1cc(C(=O)N2CCN(Cc3ccco3)CC2)n[nH]1`, the cytotoxicity at 10 µM is reported as 2.18%.
For `Cc1cc(C)n(CC2CN(Cc3ccc4c(c3)OCCO4)CCO2)n1` (stereo not drawn), the cytotoxicity at 10 µM was -22.3%.
For `c1ccc(-c2nnc3ccc(N4CCC5(CCOC5)C4)nn23)cc1` (stereo not drawn), the cytotoxicity at 10 µM was 7.12%.
In the case of `CC(C)C(NC(=O)c1ccccc1)C(=O)N1CCC2(CC1)OCCO2` (stereo not drawn), the cytotoxicity at 10 µM is reported as 5.44%.
In the case of `Cc1nc2n(n1)CC(NCC(=O)NCC1(c3ccccc3)CC1)CC2` (stereo not drawn), the cytotoxicity at 10 µM is reported as -6.52%.
In the case of `Cc1[nH]ncc1C(C)NCc1cccnc1` (stereo not drawn), the cytotoxicity at 10 µM is reported as -0.98%.
Molecule `CC(=O)NCC1CCN(C(=O)c2ccc(Sc3ccccn3)cc2)CC1` has a cytotoxicity at 10 µM of 9.15%.
With `CC(=O)N1CCN(C(=O)c2ccc(Sc3ccccn3)cc2)CC1` the cytotoxicity at 10 µM was 10.7%.
For `CC(Cn1cccn1)NC(=O)N(C)Cc1ccc(C(N)=O)cc1` (stereo not drawn), the cytotoxicity at 10 µM was 3.37%.
In the case of `CC(C)COCCC(=O)Nc1cccnc1-n1cncn1`, the cytotoxicity at 10 µM is reported as 1.28%.
`Cc1cnc(CN(Cc2ccccc2)CC2CCOCC2)cn1` gave a cytotoxicity at 10 µM of 15.6%.
With `Cc1noc(CCCNC(=O)N2CCc3ccccc3C2CO)n1` (stereo not drawn) the cytotoxicity at 10 µM was 8.69%.
`O=C(NCCNc1ncccn1)N1CCCC(C(F)(F)F)C1` (stereo not drawn) showed a cytotoxicity at 10 µM of 1.05%.
`CC(C)NC(=O)N1CCC(n2ccc(C(F)(F)F)n2)CC1` showed a cytotoxicity at 10 µM of 3.02%.
Molecule `Cc1cccc(CNC(=O)CNc2cc(CO)ccc2Cl)c1` has a cytotoxicity at 10 µM of 1.73%.
For `CN(C)c1ccc(CNC(=O)c2ccc(Cl)cc2F)cc1`, the cytotoxicity at 10 µM was -8.33%.
For `Cc1cc(CNC(=O)N2CCN(c3ccccc3)CC2)no1`, the cytotoxicity at 10 µM was 5.27%.
Molecule `CNC(=O)c1nc2c(s1)CCN(C(=O)Cc1ccc(OC)cc1)CC2` has a cytotoxicity at 10 µM of 4.76%.
In the case of `Cc1nnc([C@@H]2CC[C@@H]3[C@@H](CCN3S(=O)(=O)c3cccnc3)O2)o1`, the cytotoxicity at 10 µM is reported as 0.462%.
`Cc1cc(NCc2noc(C(C)C)n2)nc(-c2ccccc2)n1` showed a cytotoxicity at 10 µM of 11%.
In the case of `CSCC(=O)N[C@H]1CC[C@H](Nc2nccc(-c3ccncc3)n2)C1`, the cytotoxicity at 10 µM is reported as 11.8%.
For `Cn1c(N2CC[C@H](O)C2)nc2cc(C(N)=O)ccc21`, the cytotoxicity at 10 µM was 5.83%.
With `COc1ccc(C(=O)N2CCC(Oc3ccc(C)cc3)(C(=O)O)CC2)o1` the cytotoxicity at 10 µM was 9.68%.
In the case of `CCCc1nc(CN(CC)Cc2ccc(O)c(C(=O)O)c2)no1`, the cytotoxicity at 10 µM is reported as -6.33%.
With `Cn1cc2ncn(CCCOc3cccnc3)c(=O)c2n1` the cytotoxicity at 10 µM was -5.18%.
In the case of `COCc1nc(N2CCC(CCO)CC2)c2cnn(C)c2n1`, the cytotoxicity at 10 µM is reported as 1.22%.
`COc1ccc(O)c(C(=O)NCC2CCCN(C3CCOCC3)C2)c1` (stereo not drawn) showed a cytotoxicity at 10 µM of -3.23%.
`CCC(=O)N1CCc2[nH]cnc2C12CCN(C(=O)c1snnc1C)CC2` gave a cytotoxicity at 10 µM of 13.9%.
Molecule `O=C1CC(c2cccs2)c2cnn(C3CCCC3)c2N1` (stereo not drawn) has a cytotoxicity at 10 µM of 23.3%.
`CNc1cc(CNC(=O)c2ccccc2)nc(-c2ccncc2)n1` gave a cytotoxicity at 10 µM of 0.462%.
With `CC(C)N1CCN(C(=O)c2ccc(Cn3ccccc3=O)o2)CC1` the cytotoxicity at 10 µM was -13.1%.
`Cc1nnc2n1CCN(Cc1csc(-c3ccsc3)n1)C2` gave a cytotoxicity at 10 µM of -12.4%.
For `COc1ccc(Cl)cc1NCCC(=O)NCCNc1cnccn1`, the cytotoxicity at 10 µM was -10.3%.
Work on `CCc1noc(CN(Cc2ccc3c(c2)OCO3)C2CCCC2)n1` yielded a cytotoxicity at 10 µM of -0.315%.
For `Cc1noc(C)c1CN(C)C(=O)NC1CCCN(S(C)(=O)=O)C1` (stereo not drawn), the cytotoxicity at 10 µM was -13.9%.
Molecule `COc1ccc(CC(=O)NC2CCN(CC(F)F)CC2)cc1OC` has a cytotoxicity at 10 µM of -8.48%.
`O=C(NCC(F)(F)F)c1ccc(-c2ccco2)[nH]c1=O` gave a cytotoxicity at 10 µM of -21.6%.
With `Cc1ccc2oc(C(=O)N3CCc4nnc(N(C)C)cc4C3)cc2n1` the cytotoxicity at 10 µM was -3.25%.
`CC(C)n1ccnc1CN1CCCN(C(=O)CC2C=CCC2)CC1` (stereo not drawn) showed a cytotoxicity at 10 µM of 3.08%.
Molecule `CC(NCc1cccnc1)c1ccc(OCC(=O)NC2CC2)cc1` (stereo not drawn) has a cytotoxicity at 10 µM of 2.36%.
`Cc1cc(CN(Cc2cccs2)CC2CCCO2)no1` (stereo not drawn) showed a cytotoxicity at 10 µM of 2.86%.
For `O=C(NCc1nncn1-c1ccccc1)C1CC(=O)N(CC2CC2)C1` (stereo not drawn), the cytotoxicity at 10 µM was -2.97%.
Molecule `Cc1cc(C2CCCN(C(=O)c3ccc(C)[nH]c3=O)C2)n[nH]1` (stereo not drawn) has a cytotoxicity at 10 µM of -5.65%.
In the case of `Cn1cc(-c2nc(CN3CCc4c(ncn4C4CC4)C3)cs2)cn1`, the cytotoxicity at 10 µM is reported as -17.6%.
Molecule `CCc1ccc(OCC(O)CN2CCN(S(C)(=O)=O)CC2)cc1` (stereo not drawn) has a cytotoxicity at 10 µM of 7.07%.
For `CN(C)c1cc(CNC(=O)c2ccc(=O)[nH]n2)ccn1`, the cytotoxicity at 10 µM was 0.962%.
`Cc1cnn(CC2CCCN2C(=O)CCc2ccsc2)c1` (stereo not drawn) gave a cytotoxicity at 10 µM of -1.64%.
With `CCC(CO)NCc1ccc(-c2ccc(F)cc2)o1` (stereo not drawn) the cytotoxicity at 10 µM was -5.67%.
For `c1ccc(CN2CCOC3(CCN(c4ncccn4)CC3)C2)nc1`, the cytotoxicity at 10 µM was -2.42%.
`CN(C)CCN1CCOCC2(C1)CN(Cc1nccs1)CCO2` (stereo not drawn) showed a cytotoxicity at 10 µM of 6%.
In the case of `COC[C@@H]1CCC[C@@]12CN(Cc1ccc(C)s1)CCO2`, the cytotoxicity at 10 µM is reported as 6.76%.
In the case of `Cc1nc(CN2CCC3(CC2)CC(=O)N(C)c2ccccc23)cs1`, the cytotoxicity at 10 µM is reported as 0.0115%.
Work on `CN1[C@H](CN2CCCC2)C[C@@H]2CN(C(=O)c3cccn3C)CC[C@@H]21` yielded a cytotoxicity at 10 µM of 5.57%.
`COCCN1C[C@@H]2CN(Cc3cccc(C)n3)C[C@@H]2C1=O` gave a cytotoxicity at 10 µM of 6.66%.
For `COCCN1C(=O)CCC12CCN(c1ncc(F)cn1)CC2`, the cytotoxicity at 10 µM was 0.632%.
`O=C(CCn1cncn1)N1C[C@@H]2CC[C@H]1CN(Cc1cccnc1)C2` showed a cytotoxicity at 10 µM of 7.39%.

— ChEMBL document CHEMBL4513216, “Probing the Open Global Health Chemical Diversity Library for Multistage-Active Starting Points for Next-Generation Antimalarials” (ACS Infect Dis, 2020)
